ASAP1 inh: inhibitors of human ASAP1 ArfGAP activity, primary screen, biochemical, fluorescence polarization; 360,000 tested, 0.19% active; AID 624377, 2012; ASAP1-stimulated ARF1 GTP hydrolysis, GDP FP detection; Arf-GAP with SH3 domain, ANK repeat and PH domain-containing protein 1 (Homo sapiens), …; inhibition, % at 16.5 µM; in the data active = inhibition above about 25%;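 note: 0% = vehicle with enzyme and substrate and 100% = no enzyme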
Rtt109 Vps75: inhibitors of C. albicans Rtt109/Vps75 HAT, primary screen, biochemical, ThioGlo CoA-SH fluorescence, plate reader; Histone acetyltransferase RTT109 (Candida albicans (strain SC5314 / ATCC MYA-2876)), …; purified Rtt109/Vps75, 4 h; inhibition, % at 34.9 µM; 330,000 tested, 0.16% active;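 active = inhibition of at least 50% in every replicate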
ARFGAP1 inh: inhibitors of rat ARFGAP1 GAP activity, primary screen, biochemical, fluorescence polarization, GDP tracer. AID 651572, 2012. 360,000 tested, 0.26% active. inhibition, % at 16.5 µM. Arfgap1-stimulated ARF1 GTP hydrolysis, GDP FP detection;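 active = inhibition above a per-plate limit, mean inhibition of low control wells plus 3 SD, cut at about 25% in these data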;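 note: 0% = DMSO wells with enzyme and 100% = wells lacking Arfgap1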
Target sequence (Q62848 1-136 limits assumed): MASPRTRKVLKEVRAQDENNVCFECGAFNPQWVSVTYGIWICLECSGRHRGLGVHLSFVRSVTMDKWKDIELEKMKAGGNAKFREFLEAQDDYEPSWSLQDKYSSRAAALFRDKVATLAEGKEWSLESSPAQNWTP
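System: truncated rat Arfgap1 GAP domain / Benchmarks: high control wells lacking Arfgap1, low control full reaction with DMSO / Times: compound-enzyme preincubation 20 min, reaction 120 min, detection 60 min, 25 °C / Repeats: one replicate per compound / Also added: human ARF1(Δ1-17)-GTP substrate / Measured by: Tracer-displacement fluorescence polarization with EDTA stop, 620/688 nm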
FGF22 binding: binders of human FGF22 protein, primary screen, FGF22 synaptogenesis inhibitor project, biophysical, thermal shift, single point; activity (Tm shift, normalised), % at 9.99 µM; 340,000 tested, 1.5% active; recombinant FGF22 thermal shift, SYPRO orange fluorescence; percent of sucrose octasulfate shift, DMSO zero; Fibroblast growth factor 22 (Homo sapiens), Q9HCT0;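 active = mean Tm shift, scaled 0 neutral to 100 positive control, at about 1.3% or above, every replicate too, limit read from the data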
Target sequence (Q9HCT0 whole entry, looked up): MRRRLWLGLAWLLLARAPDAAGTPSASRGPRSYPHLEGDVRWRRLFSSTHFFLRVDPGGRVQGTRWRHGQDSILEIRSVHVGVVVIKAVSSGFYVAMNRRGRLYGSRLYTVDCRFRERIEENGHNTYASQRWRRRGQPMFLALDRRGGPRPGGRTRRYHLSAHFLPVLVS
Efflux pump inh: inhibitors of Candida efflux pumps in yeast, primary screen, S. cerevisiae, Nile Red, multiplex; S. cerevisiae Candida pump triplex; inhibition, % at 10 µM; 330,000 tested, 0.44% active;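 active = plate passing quality check with inhibition over a set limit, or well fluorescence over plate mean plus 4 SD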;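 note: Nile Red retained in pooled yeast measured as flow cytometry median fluorescence; 0% = buffer negative control and 100% = Enniatin B positive control; higher means more Nile Red kept so more efflux inhibition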
Numbers without * were called inactive; . = no result shown. A selection: hits, their analogues and other compounds. The true share with any hit is near 1.9%.

SMILES	ASAP1 inh	Rtt109 Vps75	ARFGAP1 inh	FGF22 binding	Efflux pump inh
C[C@H](CO)N1C[C@H](C)[C@H](CN(C)S(=O)(=O)c2ccc(F)cc2)Oc2ncccc2C1=O	.	.	.	0	.
COc1ccc(/C=C/CN2CCN(CC(C)C)C(CCO)C2)cc1 (configuration not stated)	-5	.	-2	44*	0
COc1ccc(C(=O)OCC(=O)N2C(C)CCCC2C)cc1[N+](=O)[O-] (configuration not stated)	6	12	4	43*	0
COc1cc(C(=S)N2CCOCC2)ccc1OC(=O)c1ccccc1	4	2	3	0	0
CO[C@H]1CN(C)C(=O)c2ccc(NC(=O)c3ccccc3F)cc2OC[C@@H](C)N(CC2CCOCC2)C[C@@H]1C	.	.	.	0	.
COc1ccccc1NC(=O)C1=C(C)NC(=O)NC1c1ccccc1[N+](=O)[O-] (configuration not stated)	-3	-25	-7	43*	0
COc1ccccc1/C=C/C(=O)OCCCN(C)C	16	-1	-5	44*	0
Cc1[nH][nH]c(=O)c1/C=N/N1CCOCC1	9	15	-14	43*	0
CC=Cc1ccc2n(c1=O)C[C@@H]1[C@@H](CO)[C@H](C(=O)N3CCc4ccccc4C3)[C@H]2N1Cc1ccncc1 (mixture of isomers)	.	.	.	1.5*	.
COc1cccc(NC(=O)N2C[C@H](O)COC[C@@H]3O[C@H](CC(=O)NC4CCC4)CC[C@H]32)c1	.	.	.	0	.
CC1=CC(C)C2(CO)COC(c3ccc(O)cc3)C1C2C (configuration not stated)	-13	1	9	43*	0
COc1ccccc1NC(=O)NS(=O)(=O)c1ccc(C)cc1	0	-32	14	.	0
COc1cc(/C=N/NC(=O)c2cc(-c3ccccc3)nc3ccccc23)ccc1O	12	-11	12	0	0
N#C[C@@H]1[C@@H](c2ccc(C3=CCCCC3)cc2)[C@@H](CO)N1S(=O)(=O)c1ccccc1	.	.	.	0	.
COCc1ccc(C(=O)NC2CC(C)(C)Cc3c2cnn3-c2ccc(OC)cc2)o1 (configuration not stated)	-3	-7	9	0	0
CN1c2ccccc2C2(C)CCCC3=Cc4cccc([N+](=O)[O-])c4OC312 (configuration not stated)	5	13	10	.	0
O=C(CCNC(=O)c1ccccc1)Nc1ccc(F)c(Cl)c1	8	2	1	44*	0
COCCCNC(=O)[C@@]1(Cc2ccccc2CN=[N+]=[N-])COC(c2ccc(OCCCO)cc2)=N1	.	.	.	-1	.
CCOC(=O)c1c(N2C(=O)C=CC2=O)sc(C)c1C	.	69*	.	.	0
Cc1cc(=O)[nH]c(=O)n1Cc1ccccc1	-1	25	2	43*	0
CCc1nc(NC(=O)NS(=O)(=O)c2ccccc2C(=O)OC)nc(OC)n1	1	.	-10	43*	0
CCCc1nnc(NC(=O)C(=O)NCCN(CC)CC)s1	-3	6	2	0	.
CCOC(=O)C1CCN(C(=O)CCn2c(=O)oc3ccccc32)CC1	4	.	-4	0	.
COc1ccc(/C=N/NC(=S)Nc2ccccc2)cc1	7	-5	2	45*	0
COc1ccccc1C(=O)NC(=O)CSc1cccc[n+]1[O-]	-4	-1	4	44*	0
SMILES	ASAP1 inh	Rtt109 Vps75	ARFGAP1 inh	FGF22 binding	Efflux pump inh
Cc1[nH][nH]c(=O)c1C(c1ccc(-c2cccc(Cl)c2)o1)c1c(C)[nH][nH]c1=O	.	0	.	.	0
Cc1cc(S(=O)(=O)Nc2c(C)nc3nc[nH]n3c2=O)ccc1F	-1	.	5	0	0
C[C@@H]1CN([C@@H](C)CO)C(=O)c2cccc(NC(=O)C3CC3)c2O[C@@H]1CN(C)C(=O)Nc1cccc2ccccc12	.	.	.	1	.
COc1cc(OC)c(OC)cc1NC(=O)CC1COc2ccccc2O1 (configuration not stated)	1	-6	0	.	0
CN1C(=O)c2cc(NC(=O)c3cccc(F)c3)ccc2OC[C@@H]2O[C@H](CC(=O)O)CC[C@H]21	.	.	.	0	.
COc1ccc(CCC(=O)O)c(C(CC(=O)O)C(=O)O)c1OS(=O)(=O)c1ccc(C)cc1 (configuration not stated)	2	.	-1	1.6*	.
O=C(O)c1ccc(NC(=O)c2cn(-c3ccccc3)nc2-c2ccc(Br)cc2)cc1	18	8	7	1.6*	0
COc1ccc(CN(CC(=O)NCC2CCCO2)C(=O)CCC(=O)Nc2cc(C)on2)cc1 (configuration not stated)	-5	12	-6	.	0
Cc1ccc(C)n1-c1ccc(C(=O)NC2CCN(Cc3ccccc3)CC2)cc1	0	1	13	.	0
O=C(O)c1ccc(Cn2cc(C(F)(F)F)ccc2=O)cc1	-10	-22	-11	43*	0
CC(=O)Nc1ccc2c(COC(=O)CC3Sc4ccccc4NC3=O)cc(=O)oc2c1 (configuration not stated)	13	-4	3	43*	0
CN(C)C(=O)c1ccc(-c2ccc([C@H]3[C@H](C#N)N(C(=O)C4CC4)[C@H]3CO)cc2)cc1	.	.	.	0	.
O=C(c1ccc2c(c1)[nH]c(=S)n1c3ccccc3nc21)N1CCN(c2ncccn2)CC1	9	-7	-12	.	0
CCOC(=O)CSc1nc2sc3c(c2c(=O)n1-c1ccc(OC)cc1)CCN(C)C3	21	-25	24	0	0
CCOC(=O)c1c(N2C(=O)Nc3ccccc3N2O)n[nH]c1-c1cccc(OC)c1	-4	-3	-3	43*	0
O=C(c1ccco1)N1N=C(c2ccc(Cl)cc2)CC1(O)C(F)(F)F (configuration not stated)	1	3	-13	43*	0
COCCNC(=O)/C(C#N)=C/c1ccc2c(c1)OCO2	-10	-1	4	44*	0
O=C(O)C(Oc1ccc2cc(-c3ccc(Cl)cc3)c(=O)oc2c1)c1ccccc1 (configuration not stated)	-16	-108	-1	0	0
